How the values were obtained:
Mus musculus [1] = experiment: Toxicity in ICR mouse allografted with mouse EAC assessed as mortality at 125 mg/kg, ip qd for 5 days; assay type: organism-based; parameters: dose 125 mg/kg, route intraperitoneal; conditions: in vivo, 120 h
How it was run: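 Ehrlich ascites carcinoma (1 × 10^7 cells) implanted into ICR mice, six per group; compound ip daily for 5 days; mice sacrificed day 7; tumour burden as total packed cell volume (ascites volume × PCV), T/C % vs controls; mortality recorded.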

Ehrlich = experiment: Antitumor activity against mouse EAC allografted in ICR mouse assessed as tumor growth at 125 mg/kg, ip qd for 5 days measured on day 7 relative to control; assay type: functional; conditions: route intraperitoneal
How it was run: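 Ehrlich ascites carcinoma (1 × 10^7 cells) implanted into ICR mice, six per group. Drug in saline ip, qd days 1–5. Mice killed day 7. Total packed cell volume = ascites volume × % packed cell volume; T/C % = TPCV treated/control × 100. Activity graded from T/C.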

Mus musculus [2] = experiment: Toxicity in ICR mouse allografted with mouse S180A assessed as mortality at 50 mg/kg, ip qd for 5 days; assay type: organism-based; parameters: dose 50 mg/kg, route intraperitoneal; conditions: in vivo, 120 h
How it was run: (§1)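 Ascites Sarcoma 180 (1 × 10^7 cells) implanted into ICR mice, six per group; compound in saline ip once daily days 1-5; sacrifice on day 7; total packed cell volume (ascites volume × PCV) compared with controls as T/C %; mortality recorded.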

[3] = Antitumor activity against mouse S180A allografted in ICR mouse assessed as tumor growth at 50 mg/kg, ip qd for 5 days measured on day 7 relative to control; assay type: functional; conditions: route intraperitoneal
How it was run: (§2)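 Ascites Sarcoma 180 (1 × 10^7 cells) implanted into ICR mice, six animals per group. Five daily ip injections in saline (days 1–5). Sacrificed day 7. T/C % computed from total packed cell volume (ascites volume × PCV) vs controls. Grades: 100-66 = -, 65-41 = +, 40-11 = ++, 10-0 = +++.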

Rattus norvegicus [4] = experiment: Diabetogenic activity in iv dosed Wistar rat assessed as increase in blood sugar level administered as single dose by glucose oxidase method; assay type: ADME, organism-based; conditions: in vivo
How it was run: (§3)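 Male Wistar rats, about 200 g, five per group, fasted 16 h. Single iv dose into the femoral vein in physiological saline, equimolar across compounds. Caudal-vein blood sampled at set times over 24 h. Sugar measured by glucose oxidase.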

Mus musculus [5] = experiment: Toxicity in BDF1 mouse allografted with mouse L1210 cells assessed as mortality at 50 mg/kg, ip qd for 5 days; assay type: organism-based; parameters: dose 50 mg/kg, route intraperitoneal; conditions: in vivo, 120 h
How it was run: (§4)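 L1210 (1 × 10^5 cells) implanted into BDF1 mice, six per group; compound in saline ip once daily days 1-5; effect read as % increase in life span, ILS = [(treated life span/control life span) − 1] × 100.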

L1210 [6] = experiment: Antitumor activity against mouse L1210 cells allografted in BDF1 mouse assessed as increase in host lifespan at 50 mg/kg, ip qd for 5 days relative to control; assay type: functional; conditions: 120 h, route intraperitoneal; how it was run: as §4
Bacillus subtilis = experiment: Antibacterial activity against Bacillus subtilis ATCC 6633 assessed as growth inhibition after 18 hrs by broth dilution method; assay type: functional; conditions: ATCC 6633, 18 h
How it was run: (§5)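 Twofold serial dilutions in heart infusion broth. Inoculum was a 24-h heart infusion broth culture diluted 100-fold in physiological saline. Tubes incubated 30 °C for 18 h; the table footnote gives 32 °C for 24 h. MIC in µg/ml is the lowest level giving complete growth inhibition.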

Klebsiella pneumoniae = experiment: Antibacterial activity against Klebsiella pneumoniae ATCC 10031 assessed as growth inhibition after 18 hrs by broth dilution method; assay type: functional; conditions: ATCC 10031, 18 h; how it was run: as §5
Micrococcus luteus = experiment: Antibacterial activity against Sarcina lutea ATCC 9341 assessed as growth inhibition after 18 hrs by broth dilution method; assay type: functional; conditions: ATCC 9341, 18 h; how it was run: as §5
Mus musculus [7] = experiment: Ratio of compound LD10 to streptozotocin LD10 for JCL-ICR mouse; assay type: ADME, organism-based; conditions: in vivo
Salmonella typhi = experiment: Antibacterial activity against Salmonella typhi IFM 3020 assessed as growth inhibition after 18 hrs by broth dilution method; assay type: functional, Salmonella enterica subsp. enterica serovar Typhi; conditions: Salmonella enterica, IFM 3020, 18 h
How it was run: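 Twofold serial dilutions in heart infusion broth; inoculum from 24 h heart infusion broth culture diluted 100-fold in physiological saline; tubes incubated 30 °C for 18 h; MIC (µg/ml) = lowest level giving complete growth inhibition.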

[8] = Ratio of compound LD50 to streptozotocin LD50 for JCL-ICR mouse; assay type: ADME, organism-based; conditions: in vivo
Mus musculus [9] = experiment: Toxicity in ICR mouse allografted with mouse S180A assessed as mortality at 25 mg/kg, ip qd for 5 days; assay type: organism-based; parameters: dose 25 mg/kg, route intraperitoneal; conditions: in vivo, 120 h; how it was run: as §1
Escherichia coli = experiment: Antibacterial activity against Escherichia coli NIHJ JC-2 assessed as growth inhibition after 18 hrs by broth dilution method; assay type: functional; conditions: NIHJ JC-2, 18 h; how it was run: as §5
Pseudomonas fluorescens = experiment: Antibacterial activity against Pseudomonas fluorescens NIHJ B-254 assessed as growth inhibition after 18 hrs by broth dilution method; assay type: functional; conditions: NIHJ B-254, 18 h; how it was run: as §5
Shigella sonnei = experiment: Antibacterial activity against Shigella sonnei assessed as growth inhibition after 18 hrs by broth dilution method; assay type: functional; how it was run: as §5
Proteus vulgaris = experiment: Antibacterial activity against Proteus vulgaris AHU 1469 assessed as growth inhibition after 18 hrs by broth dilution method; assay type: functional; conditions: AHU 1469, 18 h; how it was run: as §5
Enterococcus faecalis = experiment: Antibacterial activity against Streptococcus faecalis ATCC 10541 assessed as growth inhibition after 18 hrs by broth dilution method; assay type: functional; conditions: ATCC 10541, 18 h; how it was run: as §5
Staphylococcus aureus = experiment: Antibacterial activity against Staphylococcus aureus FDA 209P JC-1 assessed as growth inhibition after 18 hrs by broth dilution method; assay type: functional; conditions: FDA 209P JC-1, 18 h; how it was run: as §5
Rattus norvegicus [10] = experiment: Diabetogenic activity in Wistar rat assessed as increase in blood sugar level at 71.4 mg/kg, iv administered as single dose by glucose oxidase method; assay type: ADME, organism-based; parameters: dose 71.4 mg/kg, route intravenous; conditions: in vivo; how it was run: as §3
[11] = Antitumor activity against mouse S180A allografted in ICR mouse assessed as tumor growth at 25 mg/kg, ip qd for 5 days measured on day 7 relative to control; assay type: functional; conditions: route intraperitoneal; how it was run: as §2
[12] = (§6) Acute toxicity in ip dosed JCL-ICR mouse assessed as animal death; assay type: organism-based; conditions: JCL-ICR, in vivo
How it was run: (§7)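 Groups of ten female JCL-ICR mice given single ip dose in physiological saline; deaths followed over 7 days; LD50 (and LD10) derived by Litchfield–Wilcoxon method.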

Mus musculus [13] = experiment: as §6; assay type: organism-based; conditions: in vivo; how it was run: as §7
Mus musculus [14] = experiment: Toxicity in BDF1 mouse allografted with mouse L1210 cells assessed as mortality at 100 mg/kg, ip qd for 5 days; assay type: organism-based; parameters: dose 100 mg/kg, route intraperitoneal; conditions: in vivo, 120 h; how it was run: as §4
L1210 [15] = experiment: Antitumor activity against mouse L1210 cells allografted in BDF1 mouse assessed as increase in host lifespan at 100 mg/kg, ip qd for 5 days relative to control; assay type: functional; conditions: 120 h, route intraperitoneal; how it was run: as §4
Rattus norvegicus [16] = experiment: Diabetogenic activity in Wistar rat assessed as increase in blood sugar level at 74.7 mg/kg, iv administered as single dose by glucose oxidase method; assay type: ADME, organism-based; parameters: dose 74.7 mg/kg, route intravenous; conditions: in vivo; how it was run: as §3

Compound	Activity (Mus musculus [1])	T/C (Ehrlich) [%]	Activity (Mus musculus [2])	T/C [3] [%]	Activity (Rattus norvegicus [4])	Activity (Mus musculus [5])	ILS at 50 mg/kg (L1210 [6]) [%]	MIC (Bacillus subtilis) [µg/mL]	MIC (Klebsiella pneumoniae) [µg/mL]	MIC (Micrococcus luteus) [µg/mL]	Ratio (Mus musculus [7])	MIC (Salmonella typhi) [µg/mL]	selectivity ratio [8]	Activity (Mus musculus [9])	MIC (Escherichia coli) [µg/mL]	MIC (Pseudomonas fluorescens) [µg/mL]	MIC (Shigella sonnei) [µg/mL]	MIC (Proteus vulgaris) [µg/mL]	LD50 [12] [mg/kg]	LD10 (Mus musculus [13]) [mg/kg]	other results
CCCCN(N=O)C(=O)N[C@H]1[C@H](OC)O[C@H](CO)[C@@H](O)[C@@H]1O	Non-toxic	52	Non-toxic	54	Non-toxic	Non-toxic	12														
CCO[C@@H]1O[C@H](CO)[C@@H](O)[C@H](O)[C@H]1NC(=O)N(C)N=O								> 1000	> 1000	> 1000	2	> 1000	2	Non-toxic	> 1000	> 1000	> 1000	> 1000	2050	1550	MIC (Enterococcus faecalis): > 1000 µg/mL; MIC (Staphylococcus aureus): > 1000 µg/mL; Activity (Rattus norvegicus [10]): Non-toxic; T/C [11]: 37%
CCO[C@H]1O[C@H](CO)[C@@H](O)[C@H](O)[C@H]1NC(=O)N(CC)N=O	Non-toxic	60	Non-toxic	63	Non-toxic																Activity (Mus musculus [14]): Non-toxic; ILS at 100 mg/kg (L1210 [15]): 14%
CCO[C@@H]1O[C@H](CO)[C@@H](O)[C@H](O)[C@H]1NC(=O)N(CC)N=O			Non-toxic	59	Non-toxic																Activity (Mus musculus [14]): Non-toxic; ILS at 100 mg/kg (L1210 [15]): 10%
CCCO[C@H]1O[C@H](CO)[C@@H](O)[C@H](O)[C@H]1NC(=O)N(C)N=O	Non-toxic	37			Non-toxic	Non-toxic	29				2		2	Non-toxic					1470	1020	T/C [11]: 32%
CCCO[C@@H]1O[C@H](CO)[C@@H](O)[C@H](O)[C@H]1NC(=O)N(C)N=O			Non-toxic	32		Non-toxic	30	> 1000	> 1000	> 1000	2	> 1000	2		> 1000	> 1000	> 1000	> 1000	2150	1240	MIC (Enterococcus faecalis): > 1000 µg/mL; MIC (Staphylococcus aureus): > 1000 µg/mL; Activity (Rattus norvegicus [16]): Non-toxic

From ChEMBL document CHEMBL3272319, “Alkyl streptozotocin analogues with improved biological activities” (J Med Chem, 1976)
